# Results collected from several papers.
# Lines come from different studies, so protocols differ.
# CYP2B6: Cytochrome P450 2B6 (CYP2B6, Homo sapiens, UniProt P20813)
# UGT1A6: UDP-glucuronosyltransferase 1A6 (UGT1A6, Homo sapiens, UniProt P19224)
Compound,target or system,assay,system,conditions,measurement,value
COc1c(F)cccc1C=NNc1nc(-c2ccc(F)cc2)cs1,,haemolysis,human,"50 µM, 30 min, pH 7.4",haemolysis,20%
CCOP(=O)(OCC)[C@@H]1C[C@H](n2cc(Cn3cnc4c(N)ncnc43)nn2)ON1C (relative stereo),HEL,cell growth or viability,,72 h,CC50,> 100 µM
C=CC(=O)N(C)CCOc1c(N)ncnc1-c1cc(F)cc(NC(=O)c2ccc(C3CC3)cc2F)c1C,CYP2B6,"enzyme activity, substrate",,"10 min, pH 7.4",Km,1.3 µM
CCc1ccc(-n2cc(CN3CCN(C(=O)c4c(C)nc5cc(C)ccn45)CC3)nn2)cc1,HeLa,"cell growth or viability, resazurin",,,CC50,> 100 µM
Fc1ccc(-c2csc(NN=Cc3ccc(C(F)(F)F)cc3)n2)cc1,,haemolysis,human,"100 µM, 30 min, pH 7.4",haemolysis,41%
Cc1ccn2c(C(=O)N3CCN(Cc4cn(-c5ccc([N+](=O)[O-])cc5)nn4)CC3)c(C)nc2c1,HeLa,"cell growth or viability, resazurin",,,CC50,> 100 µM
COc1ccc(S(=O)(=O)Nc2c(C(=O)Nc3c(C(=O)O)cc(OC)c(OC)c3OC)cc(OC)c(OC)c2OC)cc1,HeLa,"cell growth or viability, XTT",,72 h,IC50,95 µM
Cc1nc2ccc(Cl)cn2c1C(=O)N1CCN(Cc2cn(-c3cccc(C(F)(F)F)c3)nn2)CC1,HeLa,"cell growth or viability, resazurin",,,CC50,> 100 µM
CCOP(=O)(OCC)[C@@H]1C[C@@H](n2cc(-c3ccccc3)nn2)ON1C (racemic),HeLa,cell growth or viability,,72 h,CC50,> 250 µM
CN(CCC(=O)O)C(=O)c1ccc2c(c1)CC[C@@H]1[C@@H]2CC[C@]2(C)C(c3cncc(F)c3)=CC[C@@H]12,UGT1A6,"enzyme activity, inhibitor",,,IC50,> 30 µM
Cc1ccc(C(=O)N2CCOC[C@H]2Cc2cccc(-n3nccn3)c2)c(-n2nccn2)c1,CYP2B6,"enzyme activity, inhibitor","human, liver microsomes",100 µM,inhibition,44%
Oc1ccc(Cl)cc1C=NNc1nc(-c2ccc(F)cc2)cs1,,haemolysis,human,"50 µM, 30 min, pH 7.4",haemolysis,21.2%
Cc1ccn2c(C(=O)N3CCN(Cc4cn(-c5cccc([N+](=O)[O-])c5)nn4)CC3)c(C)nc2c1,HeLa,"cell growth or viability, resazurin",,,CC50,> 100 µM
CC(=NNc1nc(-c2ccc(F)cc2)cs1)c1cccc(Br)c1,,haemolysis,human,"10 µM, 30 min, pH 7.4",haemolysis,0%
CCCc1cn(CCN2CCN(C(=O)c3c(C)nc4cc(C)ccn34)CC2)nn1,HeLa,"cell growth or viability, resazurin",,,CC50,> 100 µM
CCOc1ccccc1C=NNc1nc(-c2ccc(F)cc2)cs1,,haemolysis,human,"10 µM, 30 min, pH 7.4",haemolysis,0%
C[C@@H]1[C@H](O)[C@@H](C)/C=C/C=C/C=C/C=C/C=C/C=C/C=C/[C@H](O[C@@H]2O[C@H](C)[C@@H](O)[C@H](N)[C@@H]2O)C[C@@H]2O[C@](O)(C[C@@H](O)C[C@@H](O)[C@H](O)CC[C@@H](O)C[C@@H](O)CC(=O)O[C@H]1C)C[C@H](O)[C@H]2C(=O)O,,haemolysis,human,"0.5 µg/mL, 1 h",haemolysis,3.73%
CC(=O)c1cc(C(=O)N[C@@H](C)Cn2ccc(-c3ccc(C#N)c(Cl)c3)n2)[nH]n1,UGT1A6,"enzyme activity, inhibitor","human, liver microsomes",,IC50,> 50 µM
Fc1ccc(-c2csc(NN=Cc3ccccc3C(F)(F)F)n2)cc1,,haemolysis,human,"100 µM, 30 min, pH 7.4",haemolysis,45.7%
CCOP(=O)(OCC)[C@@H]1C[C@@H](n2cc(Cn3ccc(=O)[nH]c3=O)nn2)ON1C (racemic),HeLa,cell growth or viability,,72 h,CC50,≥ 250 µM
C[C@@H](Cn1ccc(-c2ccc(C#N)c(Cl)c2)n1)NC(=O)c1cc([C@@H](C)O)[nH]n1,UGT1A6,"enzyme activity, inhibitor","human, liver microsomes",,IC50,> 100 µM
COc1cccc(-n2cc(CN3CCN(C(=O)c4c(C)nc5cc(C)ccn45)CC3)nn2)c1,HeLa,"cell growth or viability, resazurin",,,CC50,> 100 µM
CCOP(=O)(OCC)[C@@H]1C[C@H](n2cc(Cn3ccc(NC(C)=O)nc3=O)nn2)ON1C (racemic),HeLa,cell growth or viability,,72 h,CC50,> 250 µM
COc1cccc(-n2cc(CN3CCN(C(=O)c4c(C)nc5ccc(Cl)cn45)CC3)nn2)c1,HeLa,"cell growth or viability, resazurin",,,CC50,> 100 µM
Fc1ccc(-c2csc(NN=Cc3ccc[nH]3)n2)cc1,,haemolysis,human,"50 µM, 30 min, pH 7.4",haemolysis,26.3%
CCOP(=O)(OCC)[C@@H]1C[C@@H](n2cc(Cn3cc(C)c(=O)[nH]c3=O)nn2)ON1C (racemic),HeLa,cell growth or viability,,72 h,CC50,> 250 µM
Fc1ccc(-c2csc(NN=Cc3cccs3)n2)cc1,,haemolysis,human,"50 µM, 30 min, pH 7.4",haemolysis,32.4%
Cc1ccn2c(C(=O)N3CCN(CCn4cc(C5CC5)nn4)CC3)c(C)nc2c1,HeLa,"cell growth or viability, resazurin",,,CC50,> 100 µM
OC(Cn1cncn1)(Cn1cncn1)c1ccc(F)cc1F,,haemolysis,human,"8 µg/mL, 1 h",haemolysis,4.52%
